According to ChEMBL document CHEMBL1132454 (J Med Chem, 1999):

How the values were obtained:
[1] = biological target: T1, Sodium-dependent dopamine transporter (Rattus norvegicus, UniProt P23977); experiment: Inhibition of Dopamine uptake in male Sprague-Dawley rats using [3H]DA ligand
[2] = biological target: T2, Norepinephrine transporter (Rattus norvegicus, UniProt Q9WTR4); experiment: The compound was tested for binding affinity nisoxatine ligand; IA = inactive
Procedure, shortened: (§1)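 Rat frontal cortex membranes (male Sprague–Dawley) in 50 mM Tris/120 mM NaCl/5 mM KCl pH 7.4; 8 mg wet tissue with 0.5 nM [3H]nisoxetine, 60 min at 0–4 °C; 1 μM desipramine for nonspecific; filtration, scintillation counting.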

[3] = biological target: T1, Sodium-dependent dopamine transporter; experiment: (§2) Binding affinity Sprague-Dawley rats using [3H]WIN-35428 ligand
Procedure, shortened: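 Rat caudate-putamen membranes washed in ice-cold Krebs-HEPES pH 7.4, ~0.3% w/v (150–300 μg protein). Drug added 5 min before 1.5 nM [3H]WIN 35,428; 1 h on ice; filtration.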

[4] = biological target: T3, Sodium-dependent serotonin transporter (Rattus norvegicus, UniProt P31652); experiment: Binding affinity against Serotonin transporter in male Sprague-Dawley rats using [3H]paroxetine ligand; IA = inactive
Procedure, shortened: (§3)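 Frozen rat midbrain membranes in 50 mM Tris, 120 mM NaCl, 5 mM KCl pH 7.4; 1.5 mg wet tissue per tube with 0.2 nM [3H]paroxetine, 90 min at room temperature; nonspecific defined with 1 μM citalopram; filtration and scintillation counting.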

[5] = (§4) Binding affinity of Sigma opioid receptor type 1 in Guinea pig brain membranes using [3H]pentazocine ligand; type: cell membranes, Membrane
Procedure, shortened: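 σ1 sites: guinea pig brain membranes minus cerebella (350–500 μg protein) with 3 nM [3H](+)-pentazocine in 50 mM Tris-HCl pH 8.0, 120 min at 25 °C; 10 μM haloperidol for nonspecific; filtration on polyethyleneimine-soaked filters. IC50 converted to Ki via Cheng–Prusoff.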

[6] = biological target: T2, Norepinephrine transporter; experiment: (§5) The compound was tested for binding affinity nisoxatine ligand; procedure, shortened: as §1
[7] = biological target: T3, Sodium-dependent serotonin transporter; experiment: (§6) Binding affinity against Serotonin transporter in male Sprague-Dawley rats using [3H]paroxetine ligand; procedure, shortened: as §3
[8] = biological target: Sigma intracellular receptor 2 (Rattus norvegicus, UniProt Q5U3Y7); experiment: The compound was tested for binding affinity of Sigma opioid receptor type 2 in rat liver membranes using [3H]DTG ligand; type: cell membranes, Membrane
Procedure, shortened: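 σ2 sites: male Sprague–Dawley rat liver membranes (160 μg protein), 5 nM [3H]DTG plus 1 μM dextrallorphan masking σ1, 50 mM Tris-HCl pH 8.0, 120 min at 25 °C; 10 μM haloperidol nonspecific; filtration. IC50 converted to Ki by Cheng–Prusoff.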

[9] = biological target: T1, Sodium-dependent dopamine transporter; experiment: as §2; remark: listed apart in the source
Procedure, shortened: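 Rat caudate-putamen membranes washed in modified Krebs-HEPES buffer, pH 7.4; 150-300 μg protein per tube. Filtration read-out; Ki by nonlinear least-squares fit; at least three independent experiments.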

[10] = biological target: T2, Norepinephrine transporter; experiment: as §5; remark: listed apart in the source
Procedure, shortened: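 Male Sprague-Dawley rat frontal cortex membranes in 50 mM Tris, 120 mM NaCl, 5 mM KCl, pH 7.4; 8 mg original wet tissue per tube. Incubation with 0.5 nM [3H]nisoxetine for 60 min at 0-4 °C. Nonspecific binding with 1 μM desipramine. Filtration and scintillation counting; Ki from at least three experiments in triplicate.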

[11] = biological target: T3, Sodium-dependent serotonin transporter; experiment: as §6; remark: listed apart in the source
Procedure, shortened: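 Male Sprague-Dawley rat midbrain membranes in 50 mM Tris, 120 mM NaCl, 5 mM KCl, pH 7.4; 1.5 mg original wet tissue per tube. Incubation with 0.2 nM [3H]paroxetine for 90 min at room temperature. Nonspecific binding with 1 μM citalopram. Filtration and scintillation counting; Ki from at least three experiments in triplicate.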

[12] = as §4; type: cell membranes, Membrane; remark: listed apart in the source
Procedure, shortened: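 Guinea pig brain membranes (minus cerebella), 350–500 μg protein, with 3 nM [3H](+)-pentazocine in 50 mM Tris-HCl pH 8.0 for 120 min at 25 °C. Nonspecific binding with 10 μM haloperidol. Filtration, then overnight extraction and counting. IC50 from curve fit, converted to Ki by Cheng-Prusoff.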

T2 sequence (Q9WTR4 whole entry): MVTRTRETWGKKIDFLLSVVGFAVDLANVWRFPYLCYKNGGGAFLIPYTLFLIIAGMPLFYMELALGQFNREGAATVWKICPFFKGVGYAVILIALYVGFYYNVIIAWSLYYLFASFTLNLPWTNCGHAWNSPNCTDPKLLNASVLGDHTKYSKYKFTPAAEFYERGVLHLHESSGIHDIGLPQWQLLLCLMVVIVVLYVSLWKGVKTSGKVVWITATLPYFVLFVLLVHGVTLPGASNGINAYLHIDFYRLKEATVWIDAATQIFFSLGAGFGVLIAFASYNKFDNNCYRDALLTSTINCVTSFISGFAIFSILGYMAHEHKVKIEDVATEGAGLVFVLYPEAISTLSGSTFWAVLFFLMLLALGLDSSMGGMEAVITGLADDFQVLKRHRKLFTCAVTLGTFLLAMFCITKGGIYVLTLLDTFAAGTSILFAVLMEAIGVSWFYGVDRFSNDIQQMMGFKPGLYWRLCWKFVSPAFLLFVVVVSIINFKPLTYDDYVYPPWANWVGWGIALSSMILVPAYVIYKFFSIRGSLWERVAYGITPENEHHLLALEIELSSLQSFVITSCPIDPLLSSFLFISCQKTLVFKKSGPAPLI
T1 sequence (P23977 whole entry): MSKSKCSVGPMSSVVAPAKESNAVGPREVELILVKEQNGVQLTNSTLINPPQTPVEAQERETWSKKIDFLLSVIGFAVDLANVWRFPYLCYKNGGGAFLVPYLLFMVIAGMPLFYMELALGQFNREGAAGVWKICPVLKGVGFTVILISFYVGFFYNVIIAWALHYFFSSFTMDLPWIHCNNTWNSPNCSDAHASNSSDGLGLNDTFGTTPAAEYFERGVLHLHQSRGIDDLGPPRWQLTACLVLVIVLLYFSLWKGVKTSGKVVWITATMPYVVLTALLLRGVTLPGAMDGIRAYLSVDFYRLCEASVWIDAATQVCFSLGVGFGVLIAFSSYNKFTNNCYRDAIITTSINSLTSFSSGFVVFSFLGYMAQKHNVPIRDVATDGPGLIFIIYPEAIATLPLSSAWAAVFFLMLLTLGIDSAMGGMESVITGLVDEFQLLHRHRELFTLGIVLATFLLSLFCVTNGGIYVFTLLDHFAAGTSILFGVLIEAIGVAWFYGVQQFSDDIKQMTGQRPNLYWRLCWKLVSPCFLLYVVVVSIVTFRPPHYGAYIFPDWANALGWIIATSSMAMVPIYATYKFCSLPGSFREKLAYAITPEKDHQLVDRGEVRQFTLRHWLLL
T3 sequence (P31652 whole entry): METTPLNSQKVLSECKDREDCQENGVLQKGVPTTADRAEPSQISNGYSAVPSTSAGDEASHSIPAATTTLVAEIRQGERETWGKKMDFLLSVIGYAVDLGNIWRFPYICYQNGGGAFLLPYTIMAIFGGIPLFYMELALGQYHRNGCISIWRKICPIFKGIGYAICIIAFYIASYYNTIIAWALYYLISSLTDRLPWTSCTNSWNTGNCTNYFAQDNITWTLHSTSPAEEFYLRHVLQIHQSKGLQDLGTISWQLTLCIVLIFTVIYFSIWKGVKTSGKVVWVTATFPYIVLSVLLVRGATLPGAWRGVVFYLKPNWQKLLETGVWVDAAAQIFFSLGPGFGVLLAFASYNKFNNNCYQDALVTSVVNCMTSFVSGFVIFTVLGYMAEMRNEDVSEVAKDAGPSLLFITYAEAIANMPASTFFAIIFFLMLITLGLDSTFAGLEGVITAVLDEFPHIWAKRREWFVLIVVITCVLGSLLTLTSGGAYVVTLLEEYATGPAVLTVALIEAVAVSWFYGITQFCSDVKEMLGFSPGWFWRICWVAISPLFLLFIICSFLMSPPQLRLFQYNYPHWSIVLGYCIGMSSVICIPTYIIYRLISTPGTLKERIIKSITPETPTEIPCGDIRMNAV
Sequence of Sigma intracellular receptor 2 (Q5U3Y7 whole entry, looked up): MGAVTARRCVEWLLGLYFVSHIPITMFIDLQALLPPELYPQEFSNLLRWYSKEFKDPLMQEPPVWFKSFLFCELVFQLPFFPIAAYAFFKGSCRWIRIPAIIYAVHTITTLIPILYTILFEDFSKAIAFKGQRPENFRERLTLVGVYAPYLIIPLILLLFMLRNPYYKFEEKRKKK

| SMILES | IC50 [1] [nM] | Ki [2] | Ki [3] [nM] | Ki [4] | Ki [5] [nM] | Ki [6] [nM] | Ki [7] [nM] | Ki [8] [nM] | Ki [9] [nM] | Ki [10] [nM] | Ki [11] [nM] | Ki [12] [nM] |
| --- | --- | --- | --- | --- | --- | --- | --- | --- | --- | --- | --- | --- |
| Clc1ccccc1N1CCN(CCCn2c3ccccc3c3ccccc32)CC1 | 2770 | Not Active | 113000 | Not Active |  |  |  |  |  |  |  |  |
| C[C@H]1CN(CCCn2c3ccccc3c3ccccc32)C[C@H](C)N1C | 472 |  | 436 |  | 552 | 9370 | 373 | 230 |  |  |  |  |
| C[C@H]1CN(CCCn2c3ccccc3c3ccccc32)C[C@H](C)N1CCCc1ccccc1 | 639 |  | 263 |  | 104 | 2490 | 44.5 | 145 |  |  |  |  |
| C[C@H]1CN(CCCN(c2ccccc2)c2ccccc2)C[C@H](C)N1 | 1060 |  | 813 |  | 138 | 6810 | 13100 | 351 |  |  |  |  |
| C[C@H]1CN(CCCN(c2ccccc2)c2ccccc2)C[C@H](C)N1CCCc1ccccc1 | 36.6 |  | 61 |  | 97.2 | 3640 | 219 | 183 |  |  |  |  |
| C[C@H]1CN(CCCn2c3ccccc3c3cc([N+](=O)[O-])ccc32)C[C@H](C)N1 | 111 |  | 109 |  | 596 | 4580 | 1170 | 193 |  |  |  |  |
| C[C@H]1CN(CCCn2c3ccc(Br)cc3c3cc(Br)ccc32)C[C@H](C)N1 |  |  | 3890 |  | 4420 | 1300 | 1130 | 675 |  |  |  |  |
| C[C@H]1CN(CCCn2c3ccc([N+](=O)[O-])cc3c3cc([N+](=O)[O-])ccc32)C[C@H](C)N1 | 3670 |  |  |  |  |  |  |  | 174000 | 3660 | 1850 |  |
| C[C@H]1CN(CCCn2c3ccccc3c3cc(N)ccc32)C[C@H](C)N1 |  |  | 2400 |  | 5720 | 13900 | 2100 | 1660 |  |  |  |  |
| C[C@@H]1CN(CCCn2c3ccc(Br)cc3c3cc(Br)cc(Br)c32)C[C@@H](C)N1 |  |  |  |  |  |  |  |  | 30300 | 8540 | 1610 | > 6000 |
| c1ccc(N2CCN(CCCn3c4ccccc4c4ccccc43)CC2)cc1 | 1820 |  | 4930 | Not Active |  | 4120 |  |  |  |  |  |  |
| C[C@@H]1CN(CCCn2c3ccccc3c3ccccc32)C[C@H](C)N1 [RIMCAZOLE] | 140 |  | 224 |  |  | 2160 | 825 |  |  |  |  |  |
